Experiment: Analytical light scattering
Format: physicochemical
Details: for Mw (weighted-average molar mass): Superdex 200, 10°C; for P (population of species): integration of elution peak
Summary of the method: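 Full-length His-tagged human BclXL, 50 μM starting concentration, run on Superdex 200 SEC at 1 ml/min and 10 °C in 50 mM buffer (pH 4–10) with 100 mM NaCl, 1 mM EDTA and 5 mM β-mercaptoethanol. Inline triple-angle SLS, 90° DLS and refractive-index concentration detection. Mw, Mn and Rg from Zimm treatment; Rh from autocorrelation fit. Errors one SD, ≥3 independent runs.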

[1] = Dimer, pH 6, ± SD, n at least 3
[2] = Dimer, pH 8, ± SD, n at least 3
[3] = Dimer, pH 10, ± SD, n at least 3
[4] = Megamer, pH 4, ± SD, n at least 3
[5] = Monomer, pH 6, ± SD, n at least 3
[6] = Monomer, pH 8, ± SD, n at least 3
[7] = Multimer, pH 6, ± SD, n at least 3
[8] = Multimer, pH 8, ± SD, n at least 3
[9] = Multimer, pH 10, ± SD, n at least 3
[10] = Polymer, pH 6, ± SD, n at least 3
[11] = Polymer, pH 8, ± SD, n at least 3
[12] = Polymer, pH 10, ± SD, n at least 3

Substance: full-length BclXL: Full-length human BclXL (residues 1-233), N-terminal His-tag, expressed in Escherichia coli
- Mw (weighted-average molar mass) (Dimer, pH 6, phosphate, 50μM loaded, ± SD, n at least 3): 61 ± 3 kD
- P (population of species) (Dimer, pH 6): 11%
- Mn (number-average molar mass) [1]: 59 ± 2 kD
- Mw/Mn [1]: 1.02 ± 0.01
- Rh (weighted-average hydrodynamic radius) [1]: 49 ± 4 Å
- Mw (weighted-average molar mass) (Dimer, pH 8, Tris, 50μM loaded, ± SD, n at least 3): 62 ± 4 kD
- P (population of species) (Dimer, pH 8): 5%
- Mn (number-average molar mass) [2]: 61 ± 2 kD
- Mw/Mn [2]: 1.01 ± 0.01
- Rh (weighted-average hydrodynamic radius) [2]: 48 ± 2 Å
- Mw (weighted-average molar mass) (Dimer, pH 10, CAPS, 50μM loaded, ± SD, n at least 3): 61 ± 3 kD
- P (population of species) (Dimer, pH 10): 5%
- Mn (number-average molar mass) [3]: 60 ± 3 kD
- Mw/Mn [3]: 1.02 ± 0.01
- Rh (weighted-average hydrodynamic radius) [3]: 49 ± 3 Å
- Mw (weighted-average molar mass) (Megamer, pH 4, acetate, 50μM loaded, ± SD, n at least 3): 33805 ± 2821 kD
- Mn (number-average molar mass) (Megamer, pH 4, 50μM loaded, 10°C, ± SD, n at least 3): 33085 ± 2623 kD
- P (population of species) (Megamer, pH 4): 100%
- Mw/Mn [4]: 1.02 ± 0.01
- Rg (weighted-average radius of gyration) [4]: 783 ± 86 Å
- Rg/Rh [4]: 2.40 ± 0.16
- Rh (weighted-average hydrodynamic radius) [4]: 324 ± 23 Å
- Mw (weighted-average molar mass) (Monomer, pH 6, phosphate, 50μM loaded, ± SD, n at least 3): 32 ± 2 kD
- P (population of species) (Monomer, pH 6): 31%
- Mn (number-average molar mass) [5]: 31 ± 2 kD
- Mw/Mn [5]: 1.01 ± 0.01
- Rh (weighted-average hydrodynamic radius) [5]: 26 ± 1 Å
- Mw (weighted-average molar mass) (Monomer, pH 8, Tris, 50μM loaded, ± SD, n at least 3): 31 ± 1 kD
- P (population of species) (Monomer, pH 8): 7%
- Mn (number-average molar mass) [6]: 30 ± 2 kD
- Mw/Mn [6]: 1.00 ± 0.00
- Rh (weighted-average hydrodynamic radius) [6]: 34 ± 2 Å
- Mw (weighted-average molar mass) (Monomer, pH 10, CAPS, 50μM loaded, ± SD, n at least 3): 31 ± 2 kD
- P (population of species) (Monomer, pH 10): 9%
- Mw (weighted-average molar mass) (Multimer, pH 6, phosphate, 50μM loaded, ± SD, n at least 3): 595 ± 45 kD
- P (population of species) (Multimer, pH 6): 37%
- Mn (number-average molar mass) [7]: 577 ± 39 kD
- Mw/Mn [7]: 1.03 ± 0.02
- Rg (weighted-average radius of gyration) [7]: 141 ± 5 Å
- Rg/Rh [7]: 1.47 ± 0.02
- Rh (weighted-average hydrodynamic radius) [7]: 95 ± 3 Å
- Mw (weighted-average molar mass) (Multimer, pH 8, Tris, 50μM loaded, ± SD, n at least 3): 364 ± 32 kD
- P (population of species) (Multimer, pH 8): 51%
- Mn (number-average molar mass) [8]: 325 ± 33 kD
- Mw/Mn [8]: 1.11 ± 0.01
- Rg (weighted-average radius of gyration) [8]: 98 ± 4 Å
- Rg/Rh [8]: 1.08 ± 0.02
- Rh (weighted-average hydrodynamic radius) [8]: 90 ± 2 Å
- Mw (weighted-average molar mass) (Multimer, pH 10, CAPS, 50μM loaded, ± SD, n at least 3): 461 ± 21 kD
- P (population of species) (Multimer, pH 10): 50%
- Mn (number-average molar mass) [9]: 448 ± 23 kD
- Mw/Mn [9]: 1.03 ± 0.01
- Rg (weighted-average radius of gyration) [9]: 131 ± 5 Å
- Rg/Rh [9]: 1.21 ± 0.01
- Rh (weighted-average hydrodynamic radius) [9]: 108 ± 4 Å
- Mw (weighted-average molar mass) (Polymer, pH 6, phosphate, 50μM loaded, ± SD, n at least 3): 3521 ± 292 kD
- P (population of species) (Polymer, pH 6): 21%
- Mn (number-average molar mass) [10]: 3101 ± 201 kD
- Mw/Mn [10]: 1.13 ± 0.03
- Rg (weighted-average radius of gyration) [10]: 230 ± 12 Å
- Rg/Rh [10]: 1.22 ± 0.02
- Rh (weighted-average hydrodynamic radius) [10]: 187 ± 9 Å
- Mw (weighted-average molar mass) (Polymer, pH 8, Tris, 50μM loaded, ± SD, n at least 3): 3729 ± 246 kD
- P (population of species) (Polymer, pH 8): 37%
- Mn (number-average molar mass) [11]: 3226 ± 236 kD
- Mw/Mn [11]: 1.15 ± 0.02
- Rg (weighted-average radius of gyration) [11]: 218 ± 12 Å
- Rg/Rh [11]: 1.15 ± 0.03
- Rh (weighted-average hydrodynamic radius) [11]: 188 ± 11 Å
- Mw (weighted-average molar mass) (Polymer, pH 10, CAPS, 50μM loaded, ± SD, n at least 3): 3189 ± 229 kD
- P (population of species) (Polymer, pH 10): 36%
- Mn (number-average molar mass) [12]: 3018 ± 212 kD
- Mw/Mn [12]: 1.06 ± 0.02
- Rg (weighted-average radius of gyration) [12]: 232 ± 13 Å
- Rg/Rh [12]: 1.14 ± 0.02
- Rh (weighted-average hydrodynamic radius) [12]: 202 ± 7 Å
- mass of megamer (acidic conditions (pH 4)): ~ 34,000 kD
- monomeric units in megadalton oligomer (acidic conditions (pH 4)): more than 1000 monomeric units
- Mw/Mn (megadalton oligomer, pH 4, text): < 1.05
- Mw/Mn (monomeric and dimeric forms): < 1.05
- Rg/Rh (multimer and polymer): > 1.05
- mass of monomer (pH 6 and higher): ~ 31 kD

Source: PMC3483416 (Archives of biochemistry and biophysics, 2012)
